Data as given in ChEMBL document CHEMBL2396643, “Discovery of a small molecular compound simultaneously targeting RXR and HADC: design, synthesis, molecular docking and bioassay” (Bioorg Med Chem Lett, 2013).

Experiments:
KB [1] = assay: Cytotoxicity against bexarotene-resistant human KB cells assessed as growth inhibition after 48 hrs by MTT assay; format: functional, cell-based
How it was run: (§1)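 Cells seeded at 3000 per well and exposed to diluted compounds, with bexarotene and SAHA as positive controls, for 48 h (drug-resistant cells) or 72 h (parental cells). Final DMSO 0.1%. Cell number determined by MTT dye per manufacturer instructions.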

[2] = Cytotoxicity against human Hep3B cells assessed as growth inhibition after 72 hrs by MTT assay; format: functional, cell-based, Hep 3B2
KB [3] = assay: Cytotoxicity against human KB cells assessed as growth inhibition after 72 hrs by MTT assay; format: functional, cell-based; how it was run: as §1
DU-145 = assay: Cytotoxicity against human DU145 cells assessed as growth inhibition after 72 hrs by MTT assay; format: functional, cell-based; conditions: DU-145, 72 h
How it was run: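 Seeded at 3000 cells/well and incubated with diluted compounds, with bexarotene and SAHA as positive controls, for 72 h. Final DMSO 0.1%. Remaining cells quantified with MTT dye per manufacturer instructions.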

[4] = Cytotoxicity against human GBC-SD cells assessed as growth inhibition after 72 hrs by MTT assay; format: functional, cell-based
HGC-27 = assay: Cytotoxicity against human HGC27 cells assessed as growth inhibition after 72 hrs by MTT assay; format: functional, cell-based; conditions: HGC-27, 72 h
A549 = assay: Cytotoxicity against human A549 cells assessed as growth inhibition after 72 hrs by MTT assay; format: functional, cell-based; conditions: A549, 72 h
[5] = molecular target: T1, Histone deacetylase (Homo sapiens) (UniProt Q13547+O15379+Q9UBN7+Q92769+Q9UQL6+Q8WUI4+Q9BY41+Q96DB2+P56524+Q9UKV0+Q969S8); assay: Inhibition of HDAC in human HL60 cells assessed as increase in p21 WAF1/CIP1 level after 48 hrs by Western blot analysis; format: cell-based; conditions: HL-60
How it was run: (§2)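 About 1 × 10⁷ HL60 cells exposed to compound or SAHA for 48 h. Nuclear protein extracted, equal protein amounts resolved on 10–15% SDS–PAGE and blotted to PVDF. Probed for acetylated H3 and p21WAF1/CIP1, with histone H3 and β-actin as loading controls. ECL detection on X-ray film, densitometry relative to control.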

[6] = molecular target: T1, Histone deacetylase (Homo sapiens); assay: Inhibition of HDAC in human HL60 cells assessed as increase in acetylated H3 level after 48 hrs by Western blot analysis; format: cell-based; conditions: HL-60; how it was run: as §2
[7] = molecular target: T1, Histone deacetylase (Homo sapiens); assay: Inhibition of HDAC in human HL60 cells using Boc-Lys(Ac)-pNA as substrate incubated for 24 hrs prior to substrate addition measured after 90 mins by fluorescence assay; format: cell-based; conditions: HL-60
How it was run: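 HL60 cells exposed to a range of compound concentrations or SAHA for 24 h, then lysed and protein measured by BCA. Lysates incubated with Boc-Lys(Ac)-pNA (10 mM) in HDAC assay buffer for 90 min at 37 °C. Lysine Developer added and incubated 30 min at 37 °C before plate-reader readout. Mean ± SD of three determinations.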

Histone deacetylase = assay: Inhibition of HDAC isolated from human HeLa cell nuclear extract after 30 mins by fluorescence assay; format: protein assay
[8] = molecular target: T2, Retinoic acid receptor RXR-alpha (Homo sapiens, UniProt P19793); assay: Transactivation of human RXRalpha transfected in human 293 cells after 48 hrs by dual-luciferase reporter gene assay; format: cell-based, HEK293
T2 sequence (P19793 whole entry): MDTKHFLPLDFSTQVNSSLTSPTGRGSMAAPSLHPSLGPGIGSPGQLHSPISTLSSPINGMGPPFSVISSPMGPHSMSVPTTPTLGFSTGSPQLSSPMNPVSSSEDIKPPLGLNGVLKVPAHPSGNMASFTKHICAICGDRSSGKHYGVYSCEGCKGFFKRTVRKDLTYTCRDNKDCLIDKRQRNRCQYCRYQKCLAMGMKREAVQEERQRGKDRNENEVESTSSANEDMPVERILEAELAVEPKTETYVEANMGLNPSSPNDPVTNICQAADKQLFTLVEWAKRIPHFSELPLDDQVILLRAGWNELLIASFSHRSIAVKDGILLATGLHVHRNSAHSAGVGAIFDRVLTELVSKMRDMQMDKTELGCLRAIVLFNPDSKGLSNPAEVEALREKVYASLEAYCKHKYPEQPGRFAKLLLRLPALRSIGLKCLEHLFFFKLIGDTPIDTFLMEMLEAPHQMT

A549/SAHA = assay: cells; conditions: Homo sapiens, 48 h

| inhibition [5] | inhibition [6] | inhibition [7] | IC50 (Histone deacetylase) [µM] | EC50 [8] [µM] | IC50 (A549/SAHA) [µM] | Compound | IC50 (KB [1]) [µM] | IC50 [2] [µM] | IC50 (KB [3]) [µM] | IC50 (DU-145) [µM] | IC50 [4] [µM] | IC50 (HGC-27) [µM] | IC50 (A549) [µM] |
| --- | --- | --- | --- | --- | --- | --- | --- | --- | --- | --- | --- | --- | --- |
| – | – | – | – | – | – | C=C(c1ccc(C(=O)O)cc1)c1cc2c(cc1C)C(C)(C)CCC2(C)C [BEXAROTENE] | 46.3 | 192 | 8.8 | 61.6 | 73.3 | 32.7 | – |
| Dose-dependent effect | Dose-dependent effect | Dose-dependent effect | 6.7 | 0.0195 | 3.8 | C=C(c1ccc(C(=O)NO)cc1)c1cc2c(cc1C)C(C)(C)CCC2(C)C | 16.8 | 17.4 | 6.1 | 14.1 | 24.1 | 8.6 | 9.4 |
| – | – | – | – | – | – | O=C(CCCCCCC(=O)Nc1ccccc1)NO [VORINOSTAT] | – | – | – | 27.2 | – | – | – |
